Results published in ChEMBL document CHEMBL1144276, “Synthesis and in vitro selective anti-Helicobacter pylori activity of pyrazoline derivatives” (2005).
In brackets after ≈: the same amount, converted by molar mass.

Assays:
Type in all cases: functional
Helicobacter pylori [1] = experiment: Minimal inhibitory concentration against 17 strains of Helicobacter pylori
Method in brief: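 Agar dilution against 16 clinical isolates plus reference strain NCTC 11637 (four metronidazole-resistant). Twofold serial dilutions in Columbia agar with 10% horse serum and 0.25% yeast extract, 128 to 0.0039 µg/mL, plates made fresh. Inoculum: 72 h growth suspended in Wilkins Chalgren broth at 0.5 McFarland, 5 µL multipoint spots; 37 °C, 72 h, microaerobic (10% CO2).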

Helicobacter pylori [2] = experiment: Minimal inhibitory concentration against metronidazole resistant Helicobacter pylori 20 strain
Method in brief: (§1)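 Agar dilution. Columbia agar with 10% horse serum and 0.25% yeast extract holds serial twofold dilutions of compound, 128 to 0.0039 µg/mL, and plates are made on the day of use. Inoculum is 72 h growth suspended in Wilkins Chalgren broth to 0.5 McFarland, applied as 5 µL by multipoint inoculator. Plates are incubated 72 h at 37 °C, microaerobic (10% CO2).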

Helicobacter pylori [3] = experiment: Minimal inhibitory concentration against metronidazole resistant Helicobacter pylori NCTC 11637 strain; method in brief: as §1
Helicobacter pylori [4] = experiment: Minimal inhibitory concentration against metronidazole resistant Helicobacter pylori 19 strain; method in brief: as §1
Helicobacter pylori [5] = experiment: Minimal inhibitory concentration against metronidazole resistant Helicobacter pylori 8 strain; method in brief: as §1

Structure (SMILES)	MIC50 (Helicobacter pylori [1])	MIC90 (Helicobacter pylori [1])	MIC (Helicobacter pylori [2])	MIC (Helicobacter pylori [3])	MIC (Helicobacter pylori [4])	MIC (Helicobacter pylori [5])
COc1ccccc1C1CC(c2ccc(O)cc2)=NN1C(C)=O (configuration not stated)	8 µg/mL (≈ 25.8 µM)	16 µg/mL (≈ 51.6 µM)				
CC(=O)N1N=C(c2c(O)cccc2O)CC1c1ccc(C)cc1 (configuration not stated)	32 µg/mL (≈ 103 µM)	128 µg/mL (≈ 412 µM)				
CC(=O)N1N=C(c2ccccc2)CC1c1ccc(Cl)cc1 (configuration not stated)	4 µg/mL (≈ 13.4 µM)	8 µg/mL (≈ 26.8 µM)				
Cc1ncc([N+](=O)[O-])n1CCO [METRONIDAZOLE]	0.5 µg/mL (≈ 2.92 µM)	64 µg/mL (≈ 374 µM)	64 µg/mL (≈ 374 µM)	64 µg/mL (≈ 374 µM)	64 µg/mL (≈ 374 µM)	64 µg/mL (≈ 374 µM)
